Bioassay records as filed in PubChem BioAssay.
Runt-CBFb FRET = inhibitors of human RUNX1 Runt domain binding to CBFb. AID 1496. inhibition, % at 20 µM. Q01196+Q13951. actives 0.46% (n = 220,000). Cerulean-Runt/Venus-CBFb FRET ratio 530/480, 1 h;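 active = inhibition over about 50% at 20 µM in the single-dose screen, limit read from the data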;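 note: 0% = DMSO wells and 100% = excess unlabeled CBFb competitor control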
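Assay system: Cerulean-Runt domain / Medium: Tris 50 mM pH 7.5, KCl, K2SO4, 0.01% BSA / Timing: protein complex preformed 1 h, compound exposure 1 h, room temperature, dark / Measured by: FRET, excitation 422 nm, emission at 530 and 480 nm / Evaluation: loss of energy transfer signal / Control set: 5 µM unlabeled CBFb as full-inhibition high control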
pCIP destab = p/CIP protein destabilization; Q05BA5; F442A p/CIP-EGFP cells, EGFP fluorescence, 16 h; decrease of EGFP signal, % at 10 µM; actives 0.01% (n = 290,000);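 active = EGFP signal decrease of at least 30% at 10 µM or well 3 SD below plate mean, unless failing retest; inactive = the rest, including hits failing retest or dose response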
Target sequence (Q05BA5 1-1403): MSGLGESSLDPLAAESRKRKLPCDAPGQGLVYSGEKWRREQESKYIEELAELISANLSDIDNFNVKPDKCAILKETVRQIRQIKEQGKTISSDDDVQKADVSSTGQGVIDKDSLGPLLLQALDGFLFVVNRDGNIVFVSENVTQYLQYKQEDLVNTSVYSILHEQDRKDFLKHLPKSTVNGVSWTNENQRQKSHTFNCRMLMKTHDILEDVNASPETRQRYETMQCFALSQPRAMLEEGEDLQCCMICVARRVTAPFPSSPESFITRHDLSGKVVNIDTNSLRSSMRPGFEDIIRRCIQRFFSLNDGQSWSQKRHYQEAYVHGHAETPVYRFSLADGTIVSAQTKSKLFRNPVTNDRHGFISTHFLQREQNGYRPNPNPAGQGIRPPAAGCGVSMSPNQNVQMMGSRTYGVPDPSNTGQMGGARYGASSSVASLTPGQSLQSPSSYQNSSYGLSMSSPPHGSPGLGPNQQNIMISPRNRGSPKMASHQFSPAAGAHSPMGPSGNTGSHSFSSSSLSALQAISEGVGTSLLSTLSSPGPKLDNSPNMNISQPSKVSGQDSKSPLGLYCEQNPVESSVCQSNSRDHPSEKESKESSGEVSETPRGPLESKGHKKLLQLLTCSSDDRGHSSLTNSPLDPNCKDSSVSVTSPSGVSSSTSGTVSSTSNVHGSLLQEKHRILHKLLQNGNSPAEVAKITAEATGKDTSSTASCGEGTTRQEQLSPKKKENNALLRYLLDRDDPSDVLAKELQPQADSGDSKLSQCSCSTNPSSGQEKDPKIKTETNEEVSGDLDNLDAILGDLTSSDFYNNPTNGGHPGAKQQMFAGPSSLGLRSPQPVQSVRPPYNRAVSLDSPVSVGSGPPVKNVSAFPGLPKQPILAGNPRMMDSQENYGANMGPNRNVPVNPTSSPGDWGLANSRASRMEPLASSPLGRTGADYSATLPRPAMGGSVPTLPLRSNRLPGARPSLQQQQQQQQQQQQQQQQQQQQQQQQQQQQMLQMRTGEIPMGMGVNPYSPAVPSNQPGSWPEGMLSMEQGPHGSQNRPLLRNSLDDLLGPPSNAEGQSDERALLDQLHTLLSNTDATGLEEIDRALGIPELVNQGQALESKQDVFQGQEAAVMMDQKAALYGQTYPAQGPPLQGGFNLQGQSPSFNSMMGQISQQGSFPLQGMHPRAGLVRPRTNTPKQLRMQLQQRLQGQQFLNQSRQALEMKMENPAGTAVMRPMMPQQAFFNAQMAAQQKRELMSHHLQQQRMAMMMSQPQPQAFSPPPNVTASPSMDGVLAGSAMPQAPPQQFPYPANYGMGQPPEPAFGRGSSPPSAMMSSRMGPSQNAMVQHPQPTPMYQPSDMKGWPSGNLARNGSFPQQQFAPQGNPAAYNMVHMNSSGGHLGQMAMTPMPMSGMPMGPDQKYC
Runt-SMMHC FRET = inhibitors of human RUNX1 Runt domain binding to CBFb-SMMHC; Q01196+Q13951; Cerulean-Runt/Venus-CBFb-SMMHC FRET ratio 530/480, 1 h; inhibition, % at 20 µM; actives 0.74% (n = 220,000);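 active = mean inhibition across duplicate retests at 20 µM reaching about 50%, limit read from the data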;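 note: 0% = DMSO wells and 100% = wells with excess untagged CBFb-SMMHC; inhibitors lower the FRET ratio by blocking Runt binding to CBFb-SMMHC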
Pemphigus Ab inh = blocks pemphigus antibody binding to human desmoglein-3; P32926; DSG3-coupled beads, scFv-anti-DSG3-GFP binding, flow cytometry; stronger effect = lower value; binding (percent of control), % at 10 µM; actives 0.48% (n = 310,000); AID 588358;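 active = binding more than 3 SD below its plate's average and above zero; inconclusive = below that plate limit but binding exactly zero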;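 note: hits lower antibody fragment binding to DSG3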
RanGTP-Imp inh = inhibitors of RanGTP-importin-beta interaction, primary screen, biochemical, FRET, CFP-Ran, YFP-importin-beta, homogeneous; actives 1.1% (n = 300,000); AID 2216; inhibition, % (concentration not given with the values); cell-free CFP-Ran/YFP-importin-beta FRET ratio;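 active = more than half of the replicate wells show a fall in the fluorescence ratio signal beyond about 16%, limit read from the data, passing the limit was not always enough; inconclusive = exactly half of the replicate wells pass the set limit; inactive = fewer than half of replicates pass the limit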;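 note: 0% = DMSO wells and 100% = Ran loaded with GDP instead of GTP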
Hck-Nef inh = human Hck-Nef kinase inhibition; actives 0.68% (n = 220,000); Recombinant Hck-YEEI plus Nef, Z-Lyte FRET kinase assay; AID 463187; inhibition, % at 20 µM;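 active = Hck-Nef kinase inhibition above about 50%, limit read from the data; inactive = inhibition below that limit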;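 note: 0% = DMSO with Hck plus Nef and 100% = Hck alone without Nef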
YIC FRET counter = counter-screen for RanGTP-importin-beta inhibitors: YIC FRET probe. AID 435026. shares compounds with RanGTP-Imp inh. actives 40% (n = 1,000). Purified YIC probe, intramolecular FRET ratio YFP/CFP. IC50, µM;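 active = fitted half-maximal inhibitory concentration no more than tenfold above the top dose tested; inconclusive = flat fit with 30 to 70% activity, or poor fit; inactive = half-maximal concentration beyond tenfold above the top dose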
Numbers without * were called inactive; ? = inconclusive; / = no result given. Rows were chosen to be rich in hits. Some 2.1% of all compounds tested hit in one or more screens of this group.

SMILES	Runt-CBFb FRET	pCIP destab	Runt-SMMHC FRET	Pemphigus Ab inh	RanGTP-Imp inh	Hck-Nef inh	YIC FRET counter
COc1ccc(-c2ccc(CCC(=O)O)n2CC(=O)Nc2ccccc2C)cc1	/	0.5	/	100.8	1.9	/	/
CSc1ccc(Cl)c(C(=O)NNC(=O)c2csc(N3CCOCC3)n2)c1	/	/	/	98.2	9.1	/	/
Cc1ccc(Cl)cc1N1C(=O)CC(Sc2ncccn2)C1=O (configuration not stated)	/	-8.5	/	100.4	16.1*	/	>50
COc1ccccc1Nc1c2ccccc2nc2ccccc12	/	-19.5	/	101.3	27.2*	/	>50
O=C(NC1=NCCS1)c1cc(-c2cccnc2)nc2ccccc12	-5.1	7.6	-0.9	99.0	15.4*	13.0	>50
CCN(CC(=O)Nc1ccc(NC(C)=O)cc1)C(=O)C1CC1	/	/	/	105.8	/	/	/
Cc1c(CC(=O)N2CCN(C(=O)C3COc4ccccc4O3)CC2)c(=O)oc2cc(O)c(Cl)cc12 (configuration not stated)	/	-4.7	/	108.3	43.8*	/	2.9*
CCCc1nc(N2CCOCC2)c(C#N)c2c1CCCC2	0.6	0.6	-6.3	91.1	0.3	1.8	/
Cc1cc2nc3n(c2cc1C)CC1CC(C(=O)NCc2cccc(Br)c2)N(C)C31 (configuration not stated)	/	/	/	117.2	4.5	/	/
C=CCn1c(C)c(C(C)=O)c(N2CCN(C(c3ccccc3)c3ccccc3)CC2)nc1=S	1.3	2.8	-1.4	100.9	29.8*	-0.3	>50
Cc1ccc([N+](=O)[O-])cc1N=Nc1c(C)[nH]n(C(N)=S)c1=O	/	-3.9	/	97.5	1.5	/	/
CC1=NN(C(=O)c2ccccc2)C(O)(c2ccc(Br)cc2)C1 (configuration not stated)	2.6	2.3	-3.3	/	24.3*	2.2	>50
Cc1cc(C)c(S(=O)(=O)Cc2ccccc2)c(Cl)n1	/	-8.2	/	99.8	-0.6	/	/
COc1ccc(C(C#N)=Cc2ccc(N(C)CCC#N)cc2)cc1	/	/	/	110.2	/	/	/
Cc1cccc2cc(C#N)c(NCCNC(=O)COc3ccccc3)nc12	10.7	-10.1	0.4	97.8	19.9*	22.9	27*
O=C(CN1C(=O)/C(=C2\SC(=S)N(C3CCS(=O)(=O)C3)C2=O)c2ccccc21)Nc1ccccc1 (configuration not stated)	11.0	11.9	-7.0	/	/	30.9	/
CC(=O)N1c2ccc(S(=O)(=O)N3CCCC(C(=O)N4CCCC(C)C4)C3)cc2CC1C (configuration not stated)	/	-2.4	/	106.6	-2.0	/	/
COc1ccc(C2=NN(C(=O)CSc3nc4ncc(Cl)cc4[nH]3)C(c3ccco3)C2)cc1 (configuration not stated)	17.2	-11.1	18.6	101.4	-4.2	21.5	/
O=C(C[n+]1cccc(/C=N/O)c1)N1CCCc2ccccc21	-0.4	0.9	3.1	100.8	1.7	20.3	/
c1cncc(Nc2c3ccccc3nc3ccccc23)c1	/	-5.9	/	99.1	33.9*	/	>50
COc1ccc(CCNc2oc(-c3ccco3)nc2C#N)cc1	-1.9	-3.6	0.2	101.5	26.2*	0.2	>50
Cn1c(=O)oc2cc(S(=O)(=O)NCCC(=O)N3CC=C(c4ccccc4)CC3)ccc21	-1.4	-1.0	-3.1	92.1	17.6*	0.6	>50
CCC(=O)NCCNc1nc2cc(C)c(C)cc2cc1C#N	10.4	1.8	46.8	108.1	33.7*	5.6	14.4*
Cc1ccc2c(c1)[C@H]1[C@H](CO2)[C@H](c2ccccc2)[C@]2(C)C(=O)N(C)CC(=O)N12	/	/	/	107.5	/	/	/
O=C(Nc1cccc(F)c1)c1ccc(S(=O)(=O)NCC2CCCO2)cc1 (configuration not stated)	-0.7	-4.5	0.7	101.6	21.4*	2.2	>50
SMILES	Runt-CBFb FRET	pCIP destab	Runt-SMMHC FRET	Pemphigus Ab inh	RanGTP-Imp inh	Hck-Nef inh	YIC FRET counter
C=CCn1c(C)cc(C(=O)COC(=O)c2cncc(Br)c2)c1C	/	/	/	105.0	/	/	/
CC(C)c1ccc(CN2CCC(Oc3ccc(C(=O)N4CCCC4)cc3)CC2)cc1	/	5.2	/	110.6	21.1*	/	>50
CCn1c(O)c(C=Nc2ccccc2)sc1=S	34.7	2.2	68.5*	/	36.9*	-11.9	16.8*
c1ccc(-c2cn3c(n2)CCC3)cc1	1.2	-3.7	1.3	109.0	-1.2	5.4	/
Cc1ccn2cc(CCNC(=O)COc3ccccc3)nc2c1	-0.5	4.2	0.3	93.9	-5.4	8.7	/
COc1ccc(-c2nc(/C=C3\C(C)=Nc4ccccc43)c(O)o2)cc1	-10.7	-11.5	-18.8	/	27.7*	-21.1	>50
Cc1ccc(NC(=O)CSc2nnc(Cc3csc(C)n3)o2)c(C)c1	/	/	/	109.5	3.8	/	/
COc1ccc(-c2[nH]c(-c3ccccc3)nc2SCC(=O)Nc2nccs2)cc1	2.3	-7.3	-4.8	104.6	/	-18.0	/
Brc1ccc2nc3c(n2c1)CCCC3	-3.2	6.5	-2.7	99.3	3.4	-0.7	/
Clc1ccc(-c2ncc3ccccn23)cc1	/	0.3	/	102.1	26.1*	21.4	>50
COc1cc(C(=O)OCC(=O)NC2CCCCCC2)ccc1OCC(C)C	/	/	/	117.4	1.1	/	/
CC1CCN(S(=O)(=O)c2ccc3c(c2)c(=O)c(C(=O)NCc2ccco2)cn3C)CC1	-10.9	-3.5	-16.1	106.7	2.9	-2.6	/
O=C1CCCCC1C(O)(C(=O)c1ccccc1)c1ccccc1 (configuration not stated)	/	/	/	105.4	/	/	/
CCC1(C(=O)OC)NC(c2cccc(F)c2)C2C(=O)N(C)C(=O)C21 (configuration not stated)	/	/	/	113.7	20.3*	-0.8	>50
Cc1cc(C(=O)COC(=O)c2nc3nccc(C)n3n2)c(C)n1CC1CCCO1 (configuration not stated)	-0.4	4.6	-4.0	105.2	21.2*	15.1	>50
CN=C(Nc1cc(C)nn1CCC#N)c1ccccc1	0.6	-6.1	-2.8	73.3	19.4*	1.7	>50
CC(C)NC(=O)Nc1ccc2c(c1)C(=O)N([C@H](C)CO)C[C@H](C)[C@@H](CN(C)S(C)(=O)=O)O2	/	/	/	108.2	/	/	/
